Source: ChEMBL document CHEMBL1139634, “Synthesis of substituted indole derivatives as a new class of antimalarial agents” (2005)
Values after ≈ are worked out from the molar mass of the structure shown.

tested on: Plasmodium falciparum; experiment: In vitro minimum inhibitory concentration against Plasmodium falciparum NF54 over 40 hours; format: functional
Procedure, shortened: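 Micro assay in 96-well format: compounds at 0.25–50 µg/mL, duplicate wells, incubated with parasitized cells at 37 °C in candle jar, 36–40 h. Giemsa-stained smears scored microscopically for ring-to-schizont maturation. MIC is the concentration fully blocking schizont maturation. Pyrimethamine reference.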

| SMILES | MIC |
| --- | --- |
| Clc1ccc(-c2cc(-c3c[nH]c4ccccc34)nc(N3CCCC3)n2)cc1 | 10 µg/mL (≈ 26.7 µM) |
| COc1ccc(-c2cc(-c3c[nH]c4ccccc34)nc(N3CCN(C)CC3)n2)cc1OC | 1 µg/mL (≈ 2.33 µM) |
| CN1CCN(c2nc(-c3ccc(Cl)cc3)cc(-c3c[nH]c4ccccc34)n2)CC1 | 1 µg/mL (≈ 2.48 µM) |
| Clc1ccc(-c2cc(-c3c[nH]c4ccccc34)nc(N3CCCCC3)n2)cc1 | 10 µg/mL (≈ 25.7 µM) |
| Clc1ccc(-c2cc(-c3c[nH]c4ccccc34)nc(N3CCOCC3)n2)cc1 | 50 µg/mL (≈ 128 µM) |
| Cc1ccc(-c2cc(-c3c[nH]c4ccccc34)nc(N3CCCCC3)n2)cc1 | 10 µg/mL (≈ 27.1 µM) |
| COc1ccc(-c2cc(-c3c[nH]c4ccccc34)nc(N3CCCCC3)n2)cc1 | 10 µg/mL (≈ 26 µM) |
| CN1CCN(c2nc(-c3ccccc3)cc(-c3c[nH]c4ccccc34)n2)CC1 | 1 µg/mL (≈ 2.71 µM) |
| COc1ccc(-c2cc(-c3c[nH]c4ccccc34)nc(N3CCN(C)CC3)n2)cc1 | 1 µg/mL (≈ 2.5 µM) |
| COc1ccc(OC)c(-c2cc(-c3c[nH]c4ccccc34)nc(N3CCOCC3)n2)c1 | 50 µg/mL (≈ 120 µM) |
| Cc1ccc(-c2cc(-c3c[nH]c4ccccc34)nc(N3CCN(C)CC3)n2)cc1 | 1 µg/mL (≈ 2.61 µM) |
| COc1ccc(-c2cc(-c3c[nH]c4ccccc34)nc(N3CCOCC3)n2)cc1 | 50 µg/mL (≈ 129 µM) |
| Cc1ccc(-c2cc(-c3c[nH]c4ccccc34)nc(N3CCOCC3)n2)cc1 | 50 µg/mL (≈ 135 µM) |
| c1ccc(-c2cc(-c3c[nH]c4ccccc34)nc(N3CCOCC3)n2)cc1 | 50 µg/mL (≈ 140 µM) |
| COc1ccc(-c2cc(-c3c[nH]c4ccccc34)nc(N3CCCC3)n2)cc1 | 10 µg/mL (≈ 27 µM) |
| c1ccc(-c2cc(-c3c[nH]c4ccccc34)nc(N3CCCCC3)n2)cc1 | 10 µg/mL (≈ 28.2 µM) |
| COc1ccc(OC)c(-c2cc(-c3c[nH]c4ccccc34)nc(N3CCCCC3)n2)c1 | 10 µg/mL (≈ 24.1 µM) |
| COc1ccc(-c2cc(-c3c[nH]c4ccccc34)nc(N3CCCC3)n2)cc1OC | 10 µg/mL (≈ 25 µM) |
| Cc1ccc(-c2cc(-c3c[nH]c4ccccc34)nc(N3CCCC3)n2)cc1 | 10 µg/mL (≈ 28.2 µM) |
| COc1ccc(-c2cc(-c3c[nH]c4ccccc34)nc(N3CCOCC3)n2)cc1OC | 50 µg/mL (≈ 120 µM) |
| COc1ccc(OC)c(-c2cc(-c3c[nH]c4ccccc34)nc(N3CCCC3)n2)c1 | 10 µg/mL (≈ 25 µM) |
| c1ccc(-c2cc(-c3c[nH]c4ccccc34)nc(N3CCCC3)n2)cc1 | 10 µg/mL (≈ 29.4 µM) |
| COc1ccc(-c2cc(-c3c[nH]c4ccccc34)nc(N3CCCCC3)n2)cc1OC | 10 µg/mL (≈ 24.1 µM) |
| COc1ccc(OC)c(-c2cc(-c3c[nH]c4ccccc34)nc(N3CCN(C)CC3)n2)c1 | 1 µg/mL (≈ 2.33 µM) |
| CCc1nc(N)nc(N)c1-c1ccc(Cl)cc1 [PYRIMETHAMINE] | 10 µg/mL (≈ 40.2 µM) |
